# Measurements from ChEMBL document CHEMBL4177755, “Combating Drug-Resistant Fungi with Novel Imperfectly Amphipathic Palindromic Peptides” (J Med Chem, 2018).
# Legend:
# [1] = Cytotoxicity against mouse RAW264.7 cells assessed as cell viability at 2 to 64 uM after 24 hrs by MTT assay relative to control; assay type: cell-based; settings: read-out: Activity
# Method in brief: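 MTT viability assay. RAW264.7 or HEK293T cells at (1.0−2.0) × 10^5 per well were exposed to a peptide concentration series for 24 h at 37 °C in 5% CO2. MTT was then added at 0.5 mg/mL final for 4 h; formazan was dissolved in DMSO and read at 570 nm. Results average three independent trials.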
# Escherichia coli [2] = assay: Antibacterial activity against Escherichia coli ATCC 25922 after 24 hrs; assay type: functional; settings: ATCC 25922, 24 h
# Method in brief: (§1)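 Broth microdilution. Mid-log bacteria in MHB at a final (0.5−1) × 10^5 CFU/mL were mixed with equal volumes of peptide serially diluted in 0.2% BSA. Plates were incubated 24 h at 37 °C and read at A492. MIC is the lowest concentration inhibiting 95% of growth. Each test was repeated at least 3 times.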
# [3] = Antibacterial activity against Salmonella pullorum ATCC 7913 after 24 hrs; assay type: functional, Salmonella enterica subsp. enterica serovar Pullorum; settings: Salmonella enterica, ATCC 7913, 24 h; method in brief: as §1
# Staphylococcus aureus [4] = assay: Antibacterial activity against methicillin-resistant Staphylococcus aureus ATCC 4330 after 24 hrs; assay type: functional; settings: ATCC 4330, 24 h
# Method in brief: (§2)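 Modified NCCLS broth microdilution. Mid-log bacteria at (0.5−1) × 10^5 CFU/mL in MHB were mixed 1:1 with peptide serially diluted in 0.2% BSA and incubated 24 h at 37 °C. Absorbance was read at 492 nm; MIC is the lowest concentration inhibiting 95% of growth. At least 3 repeats.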
# [5] = tested on: Staphylococcus epidermidis; assay: Antibacterial activity against Staphylococcus epidermidis ATCC 12228 after 24 hrs; assay type: functional; settings: ATCC 12228, 24 h; method in brief: as §1
# Staphylococcus aureus [6] = assay: Antibacterial activity against Staphylococcus aureus ATCC 25923 after 24 hrs; assay type: functional; settings: ATCC 25923, 24 h; method in brief: as §2
# Staphylococcus aureus [7] = assay: Bactericidal activity against methicillin-resistant Staphylococcus aureus ATCC 4330; assay type: functional; settings: read-out: MBC99.9
# Method in brief: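 Bacteria at (0.5−1) × 10^5 CFU/mL in MHB were exposed to serially diluted peptide (0.2% BSA) for 24 h at 37 °C, then 50 μL aliquots were plated on agar overnight. MBC is the lowest concentration killing >99.9% of cells. At least 3 repeats.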
# Staphylococcus aureus [8] = assay: Bactericidal activity against Staphylococcus aureus ATCC 25923; assay type: functional; settings: read-out: MBC99.9
# Method in brief: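 Wells from the 24 h, 37 °C MHB microdilution plates (bacteria at a final (0.5−1) × 10^5 CFU/mL; peptide diluted in 0.2% BSA) were plated on agar and incubated overnight. MBC is the lowest concentration killing >99.9% of cells. Each test was reproduced at least 3 times.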
# Candida albicans [9] = assay: Antifungal activity against Candida albicans cgmcc 2.2086 after 48 hrs by broth microdilution method; assay type: functional; settings: cgmcc 2.2086, 48 h
# Method in brief: (§3)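 Modified CLSI M27-A2 broth microdilution. Yeast at (0.5−1) × 10^3 CFU/mL in MOPS-buffered RPMI 1640 was mixed 1:1 with peptide serially diluted in 0.2% BSA and incubated 48 h at 28 °C. Absorbance was read at 492 nm; MIC is the lowest concentration inhibiting 95% of growth. Triplicate, three biological replicates.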
# Candida albicans [10] = assay: Antifungal activity against Candida albicans SP3931 after 48 hrs by broth microdilution method; assay type: functional; settings: SP3931, 48 h; method in brief: as §3
# Candida albicans [11] = assay: Antifungal activity against Candida albicans SP3903 after 48 hrs by broth microdilution method; assay type: functional; settings: SP3903, 48 h; method in brief: as §3
# Candida albicans [12] = assay: Antifungal activity against Candida albicans SP3876 after 48 hrs by broth microdilution method; assay type: functional; settings: SP3876, 48 h; method in brief: as §3
# Candida albicans [13] = assay: Antifungal activity against Candida albicans isolated from alveolar fluid after 48 hrs by broth microdilution method; assay type: functional; method in brief: as §3
# Candida albicans [14] = assay: Antifungal activity against fluconazole-resistant Candida albicans 56452 after 48 hrs by broth microdilution method; assay type: functional; settings: Candida albicans, 56452, 48 h; method in brief: as §3
# Candida albicans [15] = assay: Antifungal activity against fluconazole-resistant Candida albicans 17546 after 48 hrs by broth microdilution method; assay type: functional; settings: Candida albicans, 17546, 48 h; method in brief: as §3
# Candida tropicalis [16] = assay: Antifungal activity against Candida tropicalis cgmcc 2.1975 after 48 hrs by broth microdilution method; assay type: functional; settings: cgmcc 2.1975, 48 h
# Method in brief: (§4)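 Modified CLSI M27-A2 broth microdilution. Yeast were suspended in MOPS-buffered RPMI 1640 at a final (0.5−1) × 10^3 CFU/mL and mixed 1:1 with peptide serially diluted in 0.2% BSA. Plates were incubated 48 h at 28 °C and read at A492. MIC is the lowest concentration giving 95% inhibition. Run in triplicate with three biological replicates.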
# Pichia kudriavzevii [17] = assay: Antifungal activity against Candida krusei cgmcc 2.1857 after 48 hrs by broth microdilution method; assay type: functional; settings: cgmcc 2.1857, 48 h; method in brief: as §4
# Candida albicans [18] = assay: Fungicidal activity against Candida albicans cgmcc 2.2086 after 96 hrs; assay type: functional; settings: cgmcc 2.2086, 96 h, read-out: MFC99.9
# Method in brief: (§5)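 After the 48 h, 28 °C broth microdilution in MOPS-buffered RPMI 1640 (inoculum (0.5−1) × 10^3 CFU/mL), 50 μL from each well was plated on YM agar for a further 48 h at 28 °C. MFC is the lowest concentration killing at least 99.9% of cells. Triplicate, three biological replicates.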
# Candida albicans [19] = assay: Fungicidal activity against Candida albicans SP3931 after 96 hrs; assay type: functional; settings: SP3931, 96 h, read-out: MFC99.9; method in brief: as §5
# Candida albicans [20] = assay: Fungicidal activity against Candida albicans isolated from alveolar fluid after 96 hrs; assay type: functional; settings: read-out: MFC99.9; method in brief: as §5
# Candida albicans [21] = assay: Fungicidal activity against fluconazole-resistant Candida albicans 56452 after 96 hrs; assay type: functional; settings: Candida albicans, 56452, 96 h; read-out: MFC99.9; method in brief: as §5
# Candida albicans [22] = assay: Fungicidal activity against Candida albicans 14936 after 96 hrs; assay type: functional; settings: Candida albicans, 14936, 96 h; read-out: MFC99.9; method in brief: as §5
# Candida tropicalis [23] = assay: Fungicidal activity against Candida tropicalis cgmcc 2.1975 after 96 hrs; assay type: functional; settings: cgmcc 2.1975, 96 h, read-out: MFC99.9
# Method in brief: (§6)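 Wells from the 48 h, 28 °C RPMI 1640/MOPS microdilution plates were plated on YM agar and incubated a further 48 h at 28 °C. MFC is the lowest concentration killing at least 99.9% of cells. Run in triplicate with three biological replicates.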
# Pichia kudriavzevii [24] = assay: Fungicidal activity against Candida krusei cgmcc 2.1857 after 96 hrs; assay type: functional; settings: cgmcc 2.1857, 96 h, read-out: MFC99.9; method in brief: as §6
# Escherichia coli [25] = assay: Antibacterial activity against Escherichia coli ATCC 25922 after 18 hrs in presence of KCl by broth dilution method; assay type: functional; settings: ATCC 25922, 18 h
# Escherichia coli [26] = assay: Antibacterial activity against Escherichia coli ATCC 25922 after 18 hrs in presence of NH4Cl by broth dilution method; assay type: functional; settings: ATCC 25922, 18 h
# Escherichia coli [27] = assay: Antibacterial activity against Escherichia coli ATCC 25922 after 18 hrs in presence of MgCl2 by broth dilution method; assay type: functional; settings: ATCC 25922, 18 h
# Escherichia coli [28] = assay: Antibacterial activity against Escherichia coli ATCC 25922 after 18 hrs in presence of ZnCl2 by broth dilution method; assay type: functional; settings: ATCC 25922, 18 h
# Candida albicans [29] = assay: Antifungal activity against Candida albicans cgmcc 2.2086 in presence of MgCl2 by broth dilution method; assay type: functional
# Candida albicans [30] = assay: Antifungal activity against Candida albicans 58288 after 48 hrs by broth microdilution method; assay type: functional; settings: Candida albicans, 58288, 48 h; method in brief: as §3
substance,measurement,setting,value
H-RRLRLLLRLRR-NH2,"viability at 24 h, up to 64 µM",[1],70 to 80%
same,MIC95,Escherichia coli [2],4 µM
same,MIC95,[3],2 µM
same,MIC95,Staphylococcus aureus [4],8 µM
same,MIC95,[5],4 µM
same,MIC95,Staphylococcus aureus [6],4 µM
same,MBC,Staphylococcus aureus [7],16 µM
same,MBC,Staphylococcus aureus [8],8 µM
same,MIC95,Candida albicans [9],8 µM
same,MIC95,Candida albicans [10],8 µM
same,MIC95,Candida albicans [11],2 µM
same,MIC95,Candida albicans [12],4 µM
same,MIC95,Candida albicans [13],4 µM
same,MIC95,Candida albicans [14],4 µM
same,MIC95,Candida albicans [15],8 µM
same,MIC95,Candida tropicalis [16],2 µM
same,MIC95,Pichia kudriavzevii [17],4 µM
same,MFC,Candida albicans [18],16 µM
same,MFC,Candida albicans [19],16 µM
same,MFC,Candida albicans [20],8 µM
same,MFC,Candida albicans [21],8 µM
same,MFC,Candida albicans [22],8 µM
same,MFC,Candida tropicalis [23],4 µM
same,MFC,Pichia kudriavzevii [24],8 µM
same,MIC,Escherichia coli [25],4 µM
same,MIC,Escherichia coli [26],4 µM
same,MIC,Escherichia coli [27],2 µM
same,MIC,Escherichia coli [28],4 µM
same,MIC,Candida albicans [29],8 µM
same,MIC95,Candida albicans [30],8 µM
H-RRWRWWWRWRR-NH2,"viability at 24 h, up to 64 µM",[1],70 to 80%
same,MIC95,Escherichia coli [2],4 µM
same,MIC95,[3],2 µM
same,MIC95,Staphylococcus aureus [4],4 µM
same,MIC95,[5],4 µM
same,MIC95,Staphylococcus aureus [6],4 µM
same,MBC,Staphylococcus aureus [7],8 µM
same,MBC,Staphylococcus aureus [8],8 µM
same,MIC95,Candida albicans [9],4 µM
same,MIC95,Candida albicans [10],4 µM
same,MIC95,Candida albicans [11],4 µM
same,MIC95,Candida albicans [12],2 µM
same,MIC95,Candida albicans [13],4 µM
same,MIC95,Candida albicans [14],4 µM
same,MIC95,Candida albicans [15],4 µM
same,MIC95,Candida tropicalis [16],2 µM
same,MIC95,Pichia kudriavzevii [17],2 µM
same,MFC,Candida albicans [18],8 µM
same,MFC,Candida albicans [19],8 µM
same,MFC,Candida albicans [20],8 µM
same,MFC,Candida albicans [21],4 µM
same,MFC,Candida albicans [22],8 µM
same,MFC,Candida tropicalis [23],4 µM
same,MFC,Pichia kudriavzevii [24],2 µM
same,MIC,Escherichia coli [25],4 µM
same,MIC,Escherichia coli [26],4 µM
same,MIC,Escherichia coli [27],2 µM
same,MIC,Escherichia coli [28],4 µM
same,MIC,Candida albicans [29],4 µM
same,MIC95,Candida albicans [30],2 µM
H-RWRWWWRWR-NH2,"viability at 24 h, up to 64 µM",[1],70 to 80%
same,MIC95,Escherichia coli [2],4 µM
same,MIC95,[3],2 µM
same,MIC95,Staphylococcus aureus [4],2 µM
same,MIC95,[5],4 µM
same,MIC95,Staphylococcus aureus [6],4 µM
same,MBC,Staphylococcus aureus [7],2 µM
same,MBC,Staphylococcus aureus [8],8 µM
same,MIC95,Candida albicans [9],8 µM
same,MIC95,Candida albicans [10],8 µM
same,MIC95,Candida albicans [11],8 µM
same,MIC95,Candida albicans [12],4 µM
same,MIC95,Candida albicans [13],8 µM
same,MIC95,Candida albicans [14],4 µM
same,MIC95,Candida albicans [15],1 µM
same,MIC95,Candida tropicalis [16],2 µM
same,MIC95,Pichia kudriavzevii [17],4 µM
same,MFC,Candida albicans [18],16 µM
same,MFC,Candida albicans [19],16 µM
same,MFC,Candida albicans [20],16 µM
same,MFC,Candida albicans [21],4 µM
same,MFC,Candida albicans [22],8 µM
same,MFC,Candida tropicalis [23],2 µM
same,MFC,Pichia kudriavzevii [24],8 µM
same,MIC,Escherichia coli [25],4 µM
same,MIC,Escherichia coli [26],4 µM
same,MIC,Escherichia coli [27],2 µM
same,MIC,Escherichia coli [28],2 µM
same,MIC,Candida albicans [29],8 µM
same,MIC95,Candida albicans [30],4 µM
